Assay results reported in ChEMBL document CHEMBL3124750 (Bioorg Med Chem Lett, 2014).

Tests used:
Liver microsome [1] = assay: Drug metabolism in rat liver microsomes assessed as retention time of deethylated M1 metabolite formation after 30 mins by LC-MS/MS analysis; format: ADME; conditions: 0.5 h
Summary of the method: (§1)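 Rat liver microsomes, 30 min incubation; metabolites detected by LC-MS and MS-MS. Chromatography: C18 column (2.1 x 150 mm, 5 µm), water/acetonitrile each with 0.05% formic acid, gradient 60:40 to 20:80 over 20 min, 200 µL/min; UV detection at 275 nm; retention times recorded.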

[2] = Octanol-buffer partition coefficient, log D of the compound at pH 7.4 by HPLC method; format: physicochemical
Summary of the method: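 The HPLC retention time was converted to logD7.4 by calibration against known logD values of similar compounds. C18 column (4.6 x 20 mm, 3.5 µm); A: 5 mM MOPS/(CH3)4NOH pH 7.4; B: 5% MOPS/(CH3)4NOH (100 mM, pH 7.4) in 95% acetonitrile; gradient 98:2 to 0:100; 1.2 mL/min; 25 °C; detection at 254 nm.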

Liver microsome [3] = assay: Drug metabolism in rat liver microsomes assessed as retention time of hydroxylated M2 metabolite formation after 30 mins by LC-MS/MS analysis; format: ADME; conditions: 0.5 h; summary of the method: as §1
Translocator protein = Translocator protein (Rattus norvegicus, UniProt P16257); assay: Displacement of [3H]PK11195 from TSPO in rat heart membrane homogenates; format: cell membranes
Chain of Translocator protein (P16257 whole entry, looked up): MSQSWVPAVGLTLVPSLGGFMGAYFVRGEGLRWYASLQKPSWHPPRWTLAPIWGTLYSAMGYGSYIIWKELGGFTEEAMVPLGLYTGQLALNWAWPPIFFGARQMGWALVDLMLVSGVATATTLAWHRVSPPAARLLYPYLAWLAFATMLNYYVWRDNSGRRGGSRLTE

Liver microsome [4] = assay: Drug metabolism in rat liver microsomes assessed as retention time of hydroxylated M3 metabolite formation after 30 mins by LC-MS/MS analysis; format: ADME; conditions: 0.5 h; summary of the method: as §1
[5] = Displacement of [3H]flunitrazepam from CBR in rat cerebral cortex membrane homogenates; format: cell membranes
Summary of the method: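 Central benzodiazepine receptor counter-screen: competition against [3H]flunitrazepam (Kd = 2.1 nM, used at 0.4 nM) on rat cerebral cortex membrane homogenates; Ki values derived.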

Liver microsome [6] = assay: Drug metabolism in rat liver microsomes assessed as retention time of dihydroxylated M4 metabolite formation after 30 mins by LC-MS/MS analysis; format: ADME; conditions: 0.5 h; summary of the method: as §1
Liver microsome [7] = assay: Drug metabolism in rat liver microsomes assessed as retention time of compound after 30 mins by LC-MS/MS analysis; format: ADME; conditions: 0.5 h; summary of the method: as §1
Striatum [8] = assay: Drug uptake in iv dosed AMPA lesioned Wistar rat brain striatum measured after 60 mins by MicroPET imaging analysis; format: ADME, organism-based; conditions: in vivo, 1 h
Summary of the method: (§2)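 MicroPET on anesthetized Wistar rats 7 days after AMPA injection into the right striatum. The [18F]-labelled tracer was given i.v.; uptake is expressed as percent injected dose per mL (% ID/mL) in the lesioned striatum or the contralateral area at 60 min.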

Striatum [9] = assay: Drug uptake in iv dosed AMPA lesioned Wistar rat brain contralateral side of striatum measured after 60 mins by MicroPET imaging analysis; format: ADME, organism-based; conditions: in vivo, 1 h; summary of the method: as §2
Striatum [10] = assay: Ratio of drug level from ipsilateral to contralateral in Wistar rat administered as iv measured after 60 mins of postinjection by MicroPET imaging analysis; format: ADME, organism-based; conditions: in vivo, 1 h
Summary of the method: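 Anesthetized Wistar rats lesioned by AMPA injection into the right striatum 7 days earlier received the [18F] tracer i.v. for microPET. The ratio is bound tracer in the lesion divided by bound tracer in the contralateral side at 60 min post-injection.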

Retention_time (Liver microsome [1]) [min] | logD [2] | Retention_time (Liver microsome [3]) [min] | Ki (Translocator protein) [nM] | Retention_time (Liver microsome [4]) [min] | Ki [5] [nM] | Retention_time (Liver microsome [6]) [min] | Retention_time (Liver microsome [7]) [min] | Drug uptake (Striatum [8]) [%ID/ml] | Drug uptake (Striatum [9]) [%ID/ml] | Ratio (Striatum [10]) | Structure (SMILES)
12.08 | 4.06 | 11.37 | 0.35 | 8.92 | > 1000 | 3.43 | 17.05 |  |  |  | CCN(CC)C(=O)Cc1c(-c2ccc(C#CCCCF)cc2)nn2c(C)cc(C)nc12
 |  |  |  |  |  |  |  | 0.3 | 0.08 |  | CCN(CC)C(=O)Cc1c(-c2ccc(OCC[18F])cc2)nn2c(C)cc(C)nc12 [DPA-714 F-18]
11.68 | 3.67 | 11.19 | 0.74 | 10.01 | > 1000 | 5.89 | 15.81 |  |  |  | CCN(CC)C(=O)Cc1c(-c2ccc(C#CCCF)cc2)nn2c(C)cc(C)nc12
11.68 | 4.35 | 11.19 | 0.79 | 10.01 | > 1000 | 5.89 | 15.81 |  |  |  | CCN(CC)C(=O)Cc1c(-c2ccc(C#CCCCCF)cc2)nn2c(C)cc(C)nc12
 |  |  |  |  |  |  |  | 0.24 | 0.05 | 4.62 | CCN(CC)C(=O)Cc1c(-c2ccc(C#CCCC[18F])cc2)nn2c(C)cc(C)nc12
11.41 | 3.61 | 11 | 0.54 |  | > 1000 |  | 15.66 |  |  |  | CCN(CC)C(=O)Cc1c(-c2ccc(C#CCF)cc2)nn2c(C)cc(C)nc12
 | 2.89 |  |  |  | > 1000 |  |  |  |  |  | CCN(CC)C(=O)Cc1c(-c2ccc(OCCF)cc2)nn2c(C)cc(C)nc12 [DPA-714]
 |  |  |  |  |  |  |  |  |  | 1.65 | CCC(C)N([11CH3])C(=O)c1cc2ccccc2c(-c2ccccc2Cl)n1 (stereo not drawn)
